In ChEMBL document CHEMBL1817591, “Novel benzofuroxan derivatives against multidrug-resistant Staphylococcus aureus strains: design using Topliss' decision tree, synthesis and biological assay” (2011):
Values after ≈ are worked out from the molar mass of the structure shown.

What was measured:
Staphylococcus aureus [1] = assay: Antibacterial activity against multidrug-resistant Staphylococcus aureus 3SP/R33 after 18 hrs by serial broth microdilution method; format: functional; settings: 3SP/R33, 18 h
Method in brief: (§1)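 Two-stage broth microdilution MIC in Tryptic Soy Broth, run in triplicate. Phase I used two-fold serial dilutions from DMSO/TSB 1:10 v/v stocks, with ampicillin and vancomycin as controls. The inoculum was 0.5 McFarland, diluted in saline and TSB. […] Phase II diluted a stock at twice the Phase I MIC across 11 columns.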

Staphylococcus aureus [2] = assay: Antibacterial activity against vancomycin-intermediate Staphylococcus aureus VISA3 at 2 times MIC of multidrug-resistant Staphylococcus aureus 3SP/R33 after 18 hrs by serial broth microdilution method; format: functional; settings: VISA3, 18 h; method in brief: as §1

`O=C(N/N=C/c1ccc2c(c1)no[n+]2[O-])c1ccc(Cl)c(Cl)c1` showed an MIC (Staphylococcus aureus [1]) of 7.5 µg/mL (≈ 21.4 µM) and an MIC (Staphylococcus aureus [2]) of 11.8 µg/mL.

Work on `O=C(N/N=C/c1ccc2c(c1)no[n+]2[O-])c1ccc([N+](=O)[O-])c(C(F)(F)F)c1` yielded an MIC (Staphylococcus aureus [1]) of 7.5 µg/mL (≈ 19 µM) and an MIC (Staphylococcus aureus [2]) of 11.4 µg/mL.

For `O=C(N/N=C/c1ccc2c(c1)no[n+]2[O-])c1ccc(Cl)cc1Cl`, the MIC (Staphylococcus aureus [1]) was 15 µg/mL (≈ 42.7 µM) and the MIC (Staphylococcus aureus [2]) was 17.7 µg/mL.

Molecule `O=C(N/N=C/c1ccc2c(c1)no[n+]2[O-])c1ccc([N+](=O)[O-])cc1` has an MIC (Staphylococcus aureus [1]) of 15 µg/mL (≈ 45.8 µM) and an MIC (Staphylococcus aureus [2]) of 21.9 µg/mL.

With `O=C(N/N=C/c1ccc2c(c1)no[n+]2[O-])c1ccc(Br)cc1` the MIC (Staphylococcus aureus [1]) was 10 µg/mL (≈ 27.7 µM) and the MIC (Staphylococcus aureus [2]) was 18 µg/mL.

Molecule `O=C(N/N=C/c1ccc2c(c1)no[n+]2[O-])c1ccc(Cl)cc1` has an MIC (Staphylococcus aureus [1]) of 10 µg/mL (≈ 31.6 µM) and an MIC (Staphylococcus aureus [2]) of 15.3 µg/mL.

For `O=C(N/N=C/c1ccc2c(c1)no[n+]2[O-])c1ccccc1`, the MIC (Staphylococcus aureus [1]) was 10 µg/mL (≈ 35.4 µM) and the MIC (Staphylococcus aureus [2]) was 16.2 µg/mL.

For `O=C(N/N=C/c1ccc2c(c1)no[n+]2[O-])c1ccc(C(F)(F)F)cc1`, the MIC (Staphylococcus aureus [1]) was 10 µg/mL (≈ 28.6 µM) and the MIC (Staphylococcus aureus [2]) was 13.1 µg/mL.
